Experimental data taken from ChEMBL document CHEMBL5150021, “Identification of 5-(Aryl/Heteroaryl)amino-4-quinolones as Potent Membrane-Disrupting Agents to Combat Antibiotic-Resistant Gram-Positive Bacteria” (J Med Chem, 2022).
In brackets after ≈: the same amount, converted by molar mass. Activity calls are given as the source filed them. No cut-off for these calls is given here.

Experiments:
[1] = test system: Staphylococcus simulans; experiment: Antibacterial activity against Staphylococcus simulans assessed as inhibition of DNA synthesis at 0.5 to 5 times MIC measured upto 60 mins by [3H]-thymidine incorporation based scintillation counter analysis; type: functional, organism-based; details: DDE = dose-dependent effect
Outline: (§1)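 S. simulans was grown in cation-adjusted Mueller–Hinton medium at 37 °C. […] Samples were taken at 0–60 min, precipitated with ice-cold 10% TCA, filtered and counted. Inhibition at 60 min is relative to DMSO control; triplicate.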

[2] = test system: Staphylococcus simulans; experiment: Antibacterial activity against Staphylococcus simulans assessed as inhibition of RNA synthesis at 0.5 to 5 times MIC measured upto 60 mins by [3H]-uridine incorporation based scintillation counter analysis; type: functional, organism-based; details: DDE = dose-dependent effect; outline: as §1
[3] = test system: Staphylococcus simulans; experiment: Antibacterial activity against Staphylococcus simulans assessed as inhibition of RNA synthesis at 5 times MIC measured upto 60 mins by [3H]-uridine incorporation based scintillation counter analysis; type: functional; details: 1 h
Outline: (§2)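 Aliquots taken 0–60 min, precipitated with ice-cold 10% TCA, filtered, washed, scintillation counted. Percent inhibition is relative to DMSO control at 60 min; triplicate.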

[4] = test system: Staphylococcus epidermidis; experiment: Antibacterial activity against Staphylococcus epidermidis NIF104003 assessed as inhibition of bacterial growth incubated for 24 hrs by CLSI based method; type: functional
Outline: (§3)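 Broth microdilution per CLSI. Equal volume of twofold serial compound dilutions added. Incubated stationary at 37 °C for 24 h. MIC taken as lowest concentration giving complete inhibition of visible growth. Oxacillin control for Gram-positives, ceftriaxone for Gram-negatives.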

[5] = test system: Enterococcus faecalis; experiment: Antibacterial activity against Enterococcus faecalis ATCC700802 assessed as inhibition of bacterial growth incubated for 24 hrs by CLSI based method; type: functional; outline: as §3
[6] = test system: Staphylococcus aureus; experiment: Antibacterial activity against methicillin resistant Staphylococcus aureus FPR3757 assessed as inhibition of bacterial growth incubated for 24 hrs by CLSI based method; type: functional; details: read-out: MIC100
Outline: (§4)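 It was mixed 1:1 with twofold serial compound dilutions and incubated stationary at 37 °C for 24 h. MIC was the lowest concentration giving complete inhibition of observable growth, with an oxacillin control.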

[7] = test system: Staphylococcus aureus; experiment: Antibacterial activity against methicillin-resistant Staphylococcus aureus N315 assessed as inhibition of bacterial growth incubated for 24 hrs by CLSI based method; type: functional; outline: as §3
[8] = test system: Enterococcus faecium; experiment: Antibacterial activity against Enterococcus faecium DHMC #1 assessed as inhibition of bacterial growth incubated for 24 hrs by CLSI based method; type: functional; outline: as §3
[9] = test system: Staphylococcus simulans; experiment: Antibacterial activity against Staphylococcus simulans assessed as inhibition of protein synthesis at 5 times MIC measured upto 60 mins by [3H]-L-isoleucine incorporation based scintillation counter analysis; type: functional; details: 1 h; outline: as §2
[10] = test system: Staphylococcus simulans; experiment: Antibacterial activity against Staphylococcus simulans assessed as inhibition of DNA synthesis at 5 times MIC measured upto 60 mins by [3H]-thymidine incorporation based scintillation counter analysis; type: functional; details: 1 h; outline: as §2
[11] = test system: Staphylococcus aureus; experiment: Antibacterial activity against methicillin resistant Staphylococcus aureus FPR3757 assessed as inhibition of bacterial growth incubated for 24 hrs in presence of 10% FBS by CLSI based method; type: functional
Outline: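 CLSI broth microdilution against MRSA FPR3757 (USA300) in Mueller–Hinton broth supplemented with 10% serum (fetal bovine or mouse). Inoculum 10⁶ CFU/mL with twofold serial compound dilutions, stationary incubation at 37 °C for 24 h. MIC read as lowest concentration with complete inhibition of visible growth.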

[12] = test system: Enterococcus faecium; experiment: Antibacterial activity against Enterococcus faecium ATCC19579 assessed as inhibition of bacterial growth incubated for 24 hrs by CLSI based method; type: functional; outline: as §3
[13] = test system: Staphylococcus aureus; experiment: Antibacterial activity against methicillin-resistant Staphylococcus aureus MW2 assessed as inhibition of bacterial growth incubated for 24 hrs by CLSI based method; type: functional; outline: as §3
[14] = test system: Staphylococcus aureus; experiment: Antibacterial activity against methicillin-resistant Staphylococcus aureus NRS71 assessed as inhibition of bacterial growth incubated for 24 hrs by CLSI based method; type: functional; outline: as §3
[15] = test system: Enterococcus faecalis; experiment: Antibacterial activity against Enterococcus faecalis DHMC #1 assessed as inhibition of bacterial growth incubated for 24 hrs by CLSI based method; type: functional; outline: as §3
[16] = test system: Enterobacter cloacae; experiment: Antibacterial activity against Enterobacter cloacae ND-21 assessed as inhibition of bacterial growth incubated for 24 hrs by CLSI based method; type: functional; outline: as §3
[17] = test system: Staphylococcus simulans; experiment: Antibacterial activity against Staphylococcus simulans assessed as inhibition of protein synthesis at 0.5 to 5 times MIC measured upto 60 mins by [3H]-L-isoleucine incorporation based scintillation counter analysis; type: functional, organism-based; details: DDE = dose-dependent effect; outline: as §1
[18] = test system: Escherichia coli; experiment: Antibacterial activity against Escherichia coli DHMC-1 assessed as inhibition of bacterial growth incubated for 24 hrs by CLSI based method; type: functional; outline: as §3
[19] = test system: Staphylococcus aureus; experiment: Antibacterial activity against community-associated methicillin-resistant Staphylococcus aureus USA300 FPR3757 assessed as inhibition of bacterial growth incubated for 24 hrs by CLSI based method; type: functional; outline: as §4
[20] = test system: Klebsiella pneumoniae; experiment: Antibacterial activity against Klebsiella pneumoniae 7117 assessed as inhibition of bacterial growth incubated for 24 hrs by CLSI based method; type: functional; outline: as §3
[21] = test system: Staphylococcus aureus; experiment: Antibacterial activity against methicillin-resistant Staphylococcus aureus COL assessed as inhibition of bacterial growth incubated for 24 hrs by CLSI based method; type: functional; outline: as §3
[22] = test system: Staphylococcus simulans; experiment: Antibacterial activity against Staphylococcus simulans assessed as inhibition of cell wall synthesis at 5 times MIC measured upto 60 mins by [3H]-glucosamine incorporation based scintillation counter analysis; type: functional; details: 1 h; outline: as §2
[23] = test system: Staphylococcus aureus; experiment: microbe, parasite or virus in culture; details: USA300 FPR3757, 24 h
[24] = test system: Staphylococcus epidermidis; experiment: Antibacterial activity against Staphylococcus epidermidis NIF104008 assessed as inhibition of bacterial growth incubated for 24 hrs by CLSI based method; type: functional; outline: as §3
[25] = test system: Candida albicans; experiment: Antifungal activity against Candida albicans SC5314 assessed as inhibition of bacterial growth incubated for 24 hrs by CLSI based method; type: functional
Outline: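 Broth microdilution per CLSI. It is mixed 1:1 with twofold serial compound dilutions and incubated stationary at 35 °C for 24 h. MIC is read as the lowest concentration with no observable growth.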

[26] = test system: Erythrocyte; experiment: Hemolytic activity in sheep erythrocytes at 32 ug/ml incubated for 1 hr; type: toxicity, cell-based, Ovis aries; details: dose 32 µg/ml
Outline: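 4% sheep erythrocytes mixed 1:1 with twofold serial compound dilutions in PBS, incubated stationary 1 h at 37 °C, then centrifuged at 500g for 5 min. Supernatant A540 is measured and percent hemolysis is calculated relative to DMSO vehicle (0%) and Triton X-100 (100%). Triplicate, mean ± SD.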

[27] = test system: Vero; experiment: Cytotoxicity against African green monkey Vero cells assessed as increase in LDH release at 0.47 to 30 uM incubated for 24 hrs; type: toxicity, cell-based; details: chlorocebus sabaeus, dose 0.47-30 µM
Outline: (§5)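 Confluent Vero cells (maintained in RPMI 1640 + 10% FBS, 37 °C, 5% CO2) exposed to compound at 0.47–30 μM (twofold dilutions) in serum-free medium for 24 h at 37 °C. LDH in supernatant is measured colorimetrically at 490 nm and expressed as percent of 2% detergent positive control.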

[28] = test system: Cell membrane; experiment: Induction of cell membrane damage in Staphylococcus aureus USA300 assessed as bulging of the septum at 1 times MIC measured after 1 hrs by TEM analysis
Outline: (§6)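 Fixed in glutaraldehyde/paraformaldehyde in cacodylate pH 7.4, post-fixed with osmium tetroxide, stained with uranyl acetate, resin-embedded, thin-sectioned and imaged by TEM.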

[29] = test system: Cell membrane; experiment: Induction of cell membrane damage in Staphylococcus aureus USA300 assessed as cross-wall-septum formation with reduced splitting at 1 times MIC measured after 10 mins by TEM analysis; type: subcellular
[30] = Protein binding in human plasma at […] incubated for 4 hrs under shaking condition by LC-MS/MS based equilibrium dialysis method; type: ADME, cell-free
Outline: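 Rapid equilibrium dialysis (8k MWCO). Compound is spiked into human plasma at 10 μg/mL and dialysed against DPBS pH 7.4 with shaking for 4 h at 37 °C. Matrices are matched, proteins precipitated with methanol containing internal standard, and both chambers quantified by LC-MS/MS against a calibration curve. Percent free and bound are calculated from chamber concentrations.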

[31] = test system: Cell membrane; experiment: Induction of cell membrane damage in Staphylococcus aureus USA300 assessed as membrane wrinkling at 1 times MIC measured after 1 hrs by TEM analysis; outline: as §6
[32] = test system: Vero; experiment: Cytotoxicity against African green monkey Vero cells assessed as increase in LDH release at 30 uM incubated for 24 hrs relative to control; type: toxicity, cell-based; details: chlorocebus sabaeus; outline: as §5
[33] = test system: Cell membrane; experiment: Induction of cell membrane damage in Staphylococcus aureus USA300 assessed as mesosome-like membrane inclusions at 1 times MIC measured after 1 hrs by TEM analysis; outline: as §6

FC(F)(F)c1ccc2c(Nc3ccc(Cl)c(Cl)c3)cc(C(F)(F)F)nc2c1
inhibition [1]: Dde
inhibition [2]: Dde
inhibition (INH) [3]: 100%
MIC [4]: 0.25 mg/L (≈ 0.588 µM)
MIC [5]: 0.5 mg/L (≈ 1.18 µM)
MIC [6]: 0.0625 mg/L (≈ 0.147 µM)
MIC [7]: 0.25 mg/L (≈ 0.588 µM)
MIC [8]: 0.25 mg/L (≈ 0.588 µM)
inhibition (INH) [9]: 100%
inhibition (INH) [10]: 100%
MIC [11]: 8 mg/L
MIC [12]: 0.125 mg/L (≈ 0.294 µM)
MIC [13]: 0.125 mg/L (≈ 0.294 µM)
MIC [14]: 0.25 mg/L (≈ 0.588 µM)
MIC [15]: 0.25 mg/L (≈ 0.588 µM)
MIC [16]: > 128 mg/L
inhibition [17]: Dde
MIC [18]: > 128 mg/L
MIC [19]: 0.0625 mg/L (≈ 0.147 µM)
MIC [20]: > 128 mg/L
MIC [21]: 0.25 mg/L (≈ 0.588 µM)
inhibition (INH) [22]: 100%
MBC [23]: 2 mg/L (≈ 4.7 µM)
MIC [24]: 0.125 mg/L (≈ 0.294 µM)
MIC [25]: > 256 mg/L

Fc1ccc2c(Nc3ccc(C(F)(F)F)cn3)cc(C(F)(F)F)nc2c1
Activity [26]: Non-Toxic
MIC [6]: 1 mg/L (≈ 2.66 µM)

O=c1cc(C(F)(F)F)[nH]c2cc(F)cc(Nc3ccc(C(F)(F)F)cn3)c12
Activity [26]: Non-Toxic
MIC [6]: 1 mg/L (≈ 2.56 µM)

O=c1cc(C(F)(F)F)[nH]c2cc(C(F)(F)F)cc(N[C@H]3CC[C@H](C(F)(F)F)CC3)c12
Activity [27]: Non-Toxic
Activity [26]: Non-Toxic
Activity [28]: Active
MIC [4]: 0.125 mg/L (≈ 0.28 µM)
MIC [5]: 2 mg/L (≈ 4.48 µM)
MIC [6]: 0.125 mg/L (≈ 0.28 µM)
MIC [7]: 0.125 mg/L (≈ 0.28 µM)
Activity [29]: Active
MIC [8]: 0.25 mg/L (≈ 0.56 µM)
PPB [30]: 99.9%
MIC [11]: 4 mg/L
MIC [12]: 0.25 mg/L (≈ 0.56 µM)
MIC [13]: 0.125 mg/L (≈ 0.28 µM)
MIC [14]: 0.0625 mg/L (≈ 0.14 µM)
MIC [15]: 0.125 mg/L (≈ 0.28 µM)
MIC [16]: > 128 mg/L
MIC [18]: > 128 mg/L
MIC [19]: 0.5 mg/L (≈ 1.12 µM)
MIC [20]: > 128 mg/L
MIC [21]: < 0.06 mg/L
Activity [31]: Active
Activity [32]: 20%
Activity [33]: Active
MBC [23]: 4 mg/L (≈ 8.96 µM)
MIC [24]: 0.125 mg/L (≈ 0.28 µM)
MIC [25]: > 256 mg/L

Fc1cc2nc(C(F)(F)F)cc(Nc3ccc(C(F)(F)F)cn3)c2cc1F
Activity [26]: Toxic
MIC [6]: 0.25 mg/L (≈ 0.636 µM)

FC(F)(F)c1ccc2c(Nc3cc(Cl)ccn3)cc(C(F)(F)F)nc2c1
MIC [6]: 2 mg/L (≈ 5.11 µM)

COc1ccc2c(O)cc(C(F)(F)F)nc2c1
MIC [6]: 640 mg/L (≈ 2630 µM)

FC(F)(F)c1ccc2c(Nc3cccc(Br)c3)cc(C(F)(F)F)nc2c1
MIC [6]: 0.25 mg/L (≈ 0.574 µM)

Oc1cc(C(F)(F)F)nc2cc(Cl)ccc12
MIC [6]: 20 mg/L (≈ 80.8 µM)

FC(F)(F)c1ccc2c(Nc3nccs3)cc(C(F)(F)F)nc2c1
MIC [6]: 1 mg/L (≈ 2.75 µM)

FC(F)(F)c1ccc(Nc2cc(C(F)(F)F)nc3c(C(F)(F)F)cccc23)nc1
MIC [6]: 0.5 mg/L (≈ 1.18 µM)

CN(C)S(=O)(=O)c1ccc2c(Nc3ccc(C(F)(F)F)cn3)cc(C(F)(F)F)nc2c1
MIC [6]: 8 mg/L (≈ 17.2 µM)

FC(F)(F)c1ccc2c(Oc3ccc(Cl)c(Cl)c3)cc(C(F)(F)F)nc2c1
MIC [6]: > 32 mg/L

CN(C)c1ccc(Nc2cc(C(F)(F)F)cc3[nH]c(C(F)(F)F)cc(=O)c23)nc1
MIC [6]: 2 mg/L (≈ 4.8 µM)
